From PubChem
Rows were chosen to be rich in hits. Some 3.9% of all compounds tested hit in one or more screens of this group.
Gli-Sufu antag = blocks Gli-Sufu signaling in a luciferase reporter; 0.74% of 340,000 active; Sufu-KO-LIGHT fibroblasts, Gli luciferase reporter luminescence; inhibition, % at 5 µM;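 active = inhibition above about 55%, limit read from the data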;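 also: 0% = DMSO-treated cells and 100% = wells with medium but no cells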
Jurkat NFkB inh = inhibitors of the PMA/ionomycin-induced NF-kB reporter in Jurkat cells. inhibition, % at 4 µM. PMA/ionomycin-induced NF-kB luciferase reporter, luminescence. 0.53% of 330,000 active; in the data active = inhibition above about 50%
697 NFkB inh = inhibitors of the PMA/ionomycin-induced NF-kB reporter in 697 B cells | 0.33% of 330,000 active | AID 435022 | inhibition, % at 4 µM | 697 B-cell NF-kB luciferase reporter, 16 h; in the data active = inhibition above about 35%
CHOP inh = inhibitors of CHOP induction in ER stress response; CHO-K1 CHOP-promoter luciferase, tunicamycin-induced, 15-18 h; 3.8% of 220,000 active; inhibition, % at 10 µM;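 active = compounds that reduced the stress-induced luciferase reporter signal by more than about 70% of percent inhibition, limit read from the data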;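 also: 0% = tunicamycin plus vehicle and 100% = wells without tunicamycin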
CHOP UPR activ = apoptotic UPR (CHOP) activation; CHO-CHOP luciferase reporter, luminescence; percent of tunicamycin response over DMSO baseline; activation, % at 10 µM; 0.34% of 330,000 active;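 active = at 10 µM dose, activation of 40% or more, normalized to positive control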;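 also: 100% = tunicamycin at 10 µg/mL and 0% = DMSO alone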
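measured by = luciferase luminescence | assay system = CHO-CHOP cells, stable luciferase reporter of PERK-eIF2a-CHOP signalling | amount = 500 reporter cells seeded per well | timing = 6 h compound exposure at 37 °C after overnight seeding | controls = positive tunicamycin 10 µg/mL, negative DMSO alone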
XBP1 UPR activ = adaptive UPR (XBP1) activation. CHO-XBP1 luciferase reporter, IRE1-XBP1 UPR activation, luminescence; percent of tunicamycin response, DMSO as zero. activation, % at 20 µM. 0.33% of 330,000 active;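 active = versus positive control, 20 µM dose yields 30% or more activation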;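 also: 100% = tunicamycin at 10 µg/mL and 0% = DMSO only wells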
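Material – CHO cell line with stable XBP1 luciferase reporter · Buffer or medium – F12 plus 10% FBS · Compound – single point, 20 µM final compound, 1% DMSO · Schedule – 16-18 h cell attachment at 37 °C, then 6 h compound exposure · Signal – Steady-Glo luminescence read · Benchmarks – high control tunicamycin 10 µg/mL final, low control DMSO vehicle only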
CHOP confirm = confirmation of CHOP induction inhibitors. inhibition, % at 10 µM. 45% of 2,100 active. CHO-CHOP promoter luciferase reporter, tunicamycin-induced, luminescence. shares compounds with CHOP inh;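 active = mean of three repeat readings of reporter signal inhibition above a set limit, cut at about 70% in these data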;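 also: 0% = tunicamycin plus vehicle and 100% = wells lacking tunicamycin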
The depositor's hits bear a star; x = no result shown.

SMILES	Gli-Sufu antag	Jurkat NFkB inh	697 NFkB inh	CHOP inh	CHOP UPR activ	XBP1 UPR activ	CHOP confirm
CC(=O)Cn1ncc(Br)c(Br)c1=O	-8	x	x	105*	x	x	4
COC(=O)c1ccc(-n2c(C)cc(C(=O)COC(=O)C3=COCCO3)c2C)cc1	-7	4	15	x	0	-2	x
O=C(Nc1ccc2c(c1)OCCO2)c1cc(-c2ccccn2)nc2ccc(Br)cc12	5	-8	12	101*	1	3	2
FC(F)(F)c1cccc(Sc2nc(-c3ccccc3)nnc2C(F)(F)F)c1	0	-7	24	108*	-6	-11	109*
Cc1cccc(C)c1NC(=O)CNC(=O)c1ccc(COc2ccccc2)cc1	3	-8	14	x	3	-3	x
Cc1ccc(Sc2ccc(NC(=O)c3ccc(S(C)(=O)=O)cc3Cl)cc2)cc1	12	-2	0	98*	1	1	65
O=C(N/N=C/c1ccco1)c1cc(-c2ccc3ccccc3c2)n[nH]1	4	-14	-31	110*	0	-4	4
CC1CC(C)CN(C(=O)C(C)N2CCN(S(=O)(=O)c3ccc(C(F)(F)F)cc3)CC2)C1 (configuration not stated)	1	x	x	x	x	x	x
Cc1cc(C(=O)NCCN2CCOCC2)c2ccccc2n1	-3	-8	-10	x	-1	-2	x
CC(=O)Nc1cc(NC(C)=O)cc(C(=O)OCC(=O)Nc2ccc(S(=O)(=O)NC3=NCCCCC3)cc2)c1	-2	3	-3	x	-1	0	x
CC1CCCCC1n1c(=S)[nH]c2ccccc2c1=O (configuration not stated)	-2	-13	-33	103*	-2	12	11
CCN(CC)CCOC(=O)c1ccc(N/C=C(/C#N)c2nc(-c3cccc(OC)c3)cs2)cc1	-4	-2	-24	105*	2	-1	80*
c1csc(C2Nc3cccc4cccc(c34)N2)c1	35	0	4	97*	0	1	16
S=C(NCCc1ccccc1)Nc1ccc(N2CCCCC2)cc1	-7	1	4	x	1	5	x
CC(C)(C)c1nc2c(C#N)c(-c3ccc(Cl)cc3)ccn2n1	-2	-41	-44	101*	4	6	21
COc1cc(NS(=O)(=O)c2ccc(Nc3nc(-c4ccccn4)cs3)cc2)nc(OC)n1	1	-9	5	-18	-1	-4	x
Cc1ccc(O)c(-c2cc(-c3ccccc3F)[nH]n2)c1	32	-47	-64	104*	2	6	8
CCOC(=O)c1c(N2C(=O)C=CC2=O)sc(C)c1C	3	0	10	109*	36	-3	7
COCCn1c(C)cc(C(=O)CSc2nnnn2C2CCCC2)c1C	16	-61	-123	x	-9	-9	x
Cc1ccc(C2C(/C=C3/SC(=S)NC3=O)=C(c3cccs3)Oc3ccccc32)cc1 (configuration not stated)	0	-6	10	99*	3	2	-29
CCOC(=O)Cn1c(=NC(=O)c2nc3ccccc3s2)sc2cc(S(N)(=O)=O)ccc21	14	4	19	103*	0	7	18
C=CCc1cccc(CNc2nc3ccccc3n2C(C)C)c1O	-1	3	20	108*	-1	-2	43
COc1cccc(OCC(=O)NNC(=O)c2ccc3ccccc3c2)c1	7	7	4	x	0	-2	x
O=C(O)CCS(=O)(=O)c1nc(-c2cccs2)cc(C(F)(F)F)n1	6	11	21	-42	2	-1	x
COC(=O)CCS(=O)(=O)c1nc(-c2ccccc2)cc(C(F)(F)F)n1	-4	15	-32	106*	4	-7	32
SMILES	Gli-Sufu antag	Jurkat NFkB inh	697 NFkB inh	CHOP inh	CHOP UPR activ	XBP1 UPR activ	CHOP confirm
C=CCc1cccc2cc(C(=O)N3CCN(c4ccccn4)CC3)c(=O)oc12	-5	-1	3	4	1	-5	x
COc1cc(C(=O)Nc2cccc(-c3nc4cc(C)ccc4o3)c2C)cc(OC)c1OC	5	-13	7	108*	1	6	16
C/C(=N\NC(=O)COc1ccccc1-c1ccccc1)c1ccc(O)cc1O	5	2	17	104*	2	1	46
Cc1ccc(-c2nn(C)c(=O)c3ccccc23)cc1CNC(=O)Cn1nc(-c2ccccc2)c2ccccc2c1=O	x	x	x	97*	x	x	78*
COc1ccc(CN(C)C(=O)c2cccc(S(=O)(=O)N3CCc4ccccc43)c2)c(OC)c1	-11	-19	4	x	1	-2	x
Cc1ccc(CCN2CCN=C2Nc2ccccc2)cc1	9	-1	2	x	-1	-1	x
O=C(CSc1nnc2ncccn12)Nc1cccc2ccccc12	0	-1	-4	x	1	-3	x
CC1(c2ccccc2)CC(C)(C)N2C(=O)C3(C(C#N)=C(N)Oc4cc(O)ccc43)c3cccc1c32 (configuration not stated)	5	2	-5	106*	-1	0	104*
CCN(CC)S(=O)(=O)c1ccc(OC)c(NC(=O)CC2CCCC2)c1	8	-12	8	x	1	-5	x
Cc1cccc(NC(=O)CSCC(=O)N2CCN(Cc3ccc4c(c3)OCO4)CC2)c1	9	4	4	x	-1	-1	x
COc1nnc(-c2ccc(N3CCOCC3)c(NC(C)=O)c2)c2ccccc12	3	-4	23	-16	-3	-1	x
Cc1c(C(=O)OC/C(O)=C(\C#N)c2nc3ccccc3[nH]2)oc2ccc(Br)cc12	9	1	21	103*	3	2	13
CC(=O)C(Cc1ccccc1)NC(=O)CN1c2cccc3cccc(c23)S1(=O)=O (configuration not stated)	6	6	1	x	-1	-3	x
Cc1ccccc1N1CCN(C2CCCN(C(=O)c3cnsn3)C2)CC1 (configuration not stated)	13	-7	4	x	-1	-2	x
CC(C)=NOc1cc(NC(=O)CCl)cc([N+](=O)[O-])c1	14	16	2	111*	-7	-5	110*
CCOC(=O)CCCCC(=O)c1[nH]c(=O)[nH]c1CSc1nc(C)cc(C)n1	2	11	9	5	-3	-2	x
COc1ccc(/C=C2\C(=O)NC(=S)N2C(=O)c2ccc(F)cc2)cc1	6	x	x	97*	x	x	26
COC(=O)[C@@H](NCc1cccc(CN[C@H](C(=O)OC)c2ccccc2)c1)c1ccccc1	-6	-5	-56	x	-1	0	x
